Series [1] in a line: Oral bioavailability in Wistar-Hannover rat plasma at 4 mg/kg and measured up to 24 hrs by LC/MS-MS analysis. Type of series: ADME, organism-based. In short, it runs like this:
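Plasma concentration–time data, n = 2, averaged. Cmax and Tmax read directly from the data. AUC0–24 by the linear trapezoidal rule. F calculated as dose-normalized AUC PO/IV.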

The nature of series [2]: Ratio of drug uptake in Wistar-Hannover rat unbound liver to plasma concentration at 10 mg/kg, po after 6 hrs by LC/MS-MS analysis. Conditions: other tissue. The class given is ADME, organism-based. The procedure, abridged:
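Male Wistar-Hannover rats (n = 2 or 3) dosed orally as a suspension in 0.5% methyl cellulose with 0.1% Tween 80. Total plasma and liver concentrations taken 6 h post-dose. Converted to unbound values using fraction unbound in plasma and liver from equilibrium dialysis. Kpu,u = ratio of mean free liver to free plasma concentration.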

The target in series [3] is Cytochrome P450 2C19 (Homo sapiens, UniProt P33261). As to the kind of experiment: inhibition of CYP2C19 in human liver microsomes. The class given is ADME.
Cytochrome P450 2C19, sequence (P33261 whole entry): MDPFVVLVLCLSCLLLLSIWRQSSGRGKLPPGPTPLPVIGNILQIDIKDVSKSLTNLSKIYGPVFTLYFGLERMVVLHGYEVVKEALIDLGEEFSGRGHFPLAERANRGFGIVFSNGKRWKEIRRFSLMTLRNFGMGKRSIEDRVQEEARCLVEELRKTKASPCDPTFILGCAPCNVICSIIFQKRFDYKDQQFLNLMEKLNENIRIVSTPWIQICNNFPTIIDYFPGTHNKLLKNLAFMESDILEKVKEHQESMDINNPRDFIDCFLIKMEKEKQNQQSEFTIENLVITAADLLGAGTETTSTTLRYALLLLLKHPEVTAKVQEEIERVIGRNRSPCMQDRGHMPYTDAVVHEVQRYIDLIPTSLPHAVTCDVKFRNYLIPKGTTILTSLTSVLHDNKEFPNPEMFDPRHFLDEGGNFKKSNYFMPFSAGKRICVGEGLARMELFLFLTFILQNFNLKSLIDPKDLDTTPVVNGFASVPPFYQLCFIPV
Series [4] can be described thus: Apparent volume of distribution at steady state in cynomolgus monkey plasma at 1 mg/kg, iv and measured up to 72 hrs by LC/MS-MS analysis. The class given is ADME, organism-based, Macaca fascicularis. Conditions: read-out: Vdss(app). In short, it runs like this:
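Cynomolgus monkeys dosed 1 mg/kg IV as the tris salt in 2% N-methylpyrrolidone/98% sulfobutylether-β-cyclodextrin (12.5%) in 50 mM TRIS, pH 8.0, or PO as the tris salt. Plasma was analysed by LC-MS/MS, n = 2. CL = IV dose/AUC; Vss = dose/(AUC × elimination rate constant); Cmax taken from observed data.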

Series [5] in a line: Fraction unbound in monkey liver by equilibrium dialysis method. Conditions: rhesus monkey. Type of series: ADME, tissue-based, Macaca mulatta. The procedure, abridged: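 Fraction unbound in plasma and liver tissue was determined by equilibrium dialysis.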
The test system of series [6] is Rattus norvegicus. Kind of series: Effect on triglyceride accumulation in Sprague-Dawley rat high fat dietary model at 1 mg/kg, po assessed as reduction in triglyceride level after 42 days by XPT clinical analyzer. The class given is functional. Details: scale not given: the % may be the effect or the level left. To be noted: time 42 day. In short, it runs like this: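 High-fat-diet-fed Sprague-Dawley rats dosed orally for 42 days, with chow-fed and vehicle controls, n = 10 per group. Read-out is hepatic triglyceride, reported as mean ± SEM.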

A short description of series [7]: Inhibition of DNL in po dosed Sprague-Dawley rat assessed as reduction in DNL level in liver pretreated with one hr followed by [14C]-acetate treatment and measured after 1 hr. Type of series: functional, organism-based. In short, it runs like this: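 Sprague-Dawley rats given single oral doses of 0.03–300 mg/kg in 0.5% methyl cellulose vehicle, n = 16 per dose. Read-out is incorporation of 14C-acetate into lipids in liver, bone marrow and lung, measured at 2 h post-dose relative to vehicle. Data are mean ± SEM. EC50 is reported with a 95% confidence interval.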

In series [8] the target is Solute carrier family 22 member 2 (Homo sapiens, UniProt O15244). Kind of series: Inhibition of human SLC22A2 expressed in HEK293 cells in presence of para-aminohippuric acid/metformin. Type of series: cell-based.
Solute carrier family 22 member 2, sequence (O15244 whole entry): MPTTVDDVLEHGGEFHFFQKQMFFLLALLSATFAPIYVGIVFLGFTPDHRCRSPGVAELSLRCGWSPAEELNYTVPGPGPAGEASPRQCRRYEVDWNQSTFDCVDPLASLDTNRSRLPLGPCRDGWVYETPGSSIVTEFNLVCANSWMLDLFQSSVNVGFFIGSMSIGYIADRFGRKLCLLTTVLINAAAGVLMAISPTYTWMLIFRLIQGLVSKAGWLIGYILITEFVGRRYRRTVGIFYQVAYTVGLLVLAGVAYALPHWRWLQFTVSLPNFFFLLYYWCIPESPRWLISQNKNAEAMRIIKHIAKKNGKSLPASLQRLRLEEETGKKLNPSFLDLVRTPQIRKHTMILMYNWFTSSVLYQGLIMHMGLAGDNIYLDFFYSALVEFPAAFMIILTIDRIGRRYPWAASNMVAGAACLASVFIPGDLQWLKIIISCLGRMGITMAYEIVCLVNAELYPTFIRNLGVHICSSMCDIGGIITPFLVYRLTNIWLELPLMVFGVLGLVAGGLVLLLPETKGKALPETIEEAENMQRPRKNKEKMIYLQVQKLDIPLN
Series [9] addresses Solute carrier organic anion transporter family member 1B1 (Homo sapiens, UniProt Q9Y6L6). As to the kind of experiment: Inhibition of human OATP1B1 expressed in HEK293 cells n presence of rosuvastatin. Type of series: cell-based.
Series [10] can be described thus: Drug uptake in Wistar-Hannover rat assessed as plasma concentration at 10 mg/kg, po after 6 hrs by LC/MS-MS analysis. Type of series: ADME, organism-based. The procedure, abridged: (§1)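 Male Wistar-Hannover rats, n = 2 or 3, given an oral suspension in 0.5% methyl cellulose with 0.1% Tween 80; one compound was dosed as the HCl salt. Total plasma and liver concentrations were measured 6 h post-dose. Kp = liver/plasma total concentration. Kpu,u uses fu values from equilibrium dialysis.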

The subject of series [11] is CHO. As to the kind of experiment: Genotoxicity in CHO cells in presence of (aroclor-induced rat liver S9 fraction/NADPH by micronucleus test. The class given is toxicity, cell-based, Cricetulus griseus. Conditions: chinese hamster. The procedure, abridged:
(§2)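 In vitro micronucleus assay in Chinese hamster ovary or TK6 cells, run with and without metabolic activation by aroclor-induced rat liver S9 fraction plus NADPH.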

Series [12] in a line: Drug uptake in Wistar-Hannover rat liver at 10 mg/kg, po after 6 hrs by LC/MS-MS analysis. The class given is ADME, organism-based. To be noted: read-out: Drug uptake. In short, it runs like this: as §1
A short description of series [13]: Genotoxicity in Salmonella typhimurium TA100 by Ames test. The class given is toxicity. Conditions: salmonella enterica subsp. enterica serovar typhimurium. The procedure, abridged:
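Ames test in Salmonella strains TA98, TA100, TA1535 and TA1537, run with and without aroclor-induced rat liver S9 plus NADPH.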
(In general: The Ames test detects mutagens through reverse mutation in bacteria.)

A short description of series [14]: Ratio of drug uptake in Wistar-Hannover rat liver to plasma at 10 mg/kg, po after 6 hrs by LC/MS-MS analysis. Type of series: ADME, organism-based. To be noted: liver and plasma. In short, it runs like this: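 Male Wistar-Hannover rats (n = 2 or 3) dosed orally as a suspension in 0.5% methyl cellulose with 0.1% Tween 80. Plasma and liver sampled 6 h post-dose. Kp is total liver/plasma; Kpu,u uses unbound fractions from equilibrium dialysis of plasma and liver.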

Series [15] deals with TK6. As to the kind of experiment: Genotoxicity in human TK6 cells by micronucleus test. The class given is toxicity, cell-based. In short, it runs like this: as §2
Series [16] is described as follows: Drug uptake in human hepatocytes assessed as passive diffusion clearance at 1 uM up to 15 mins in presence of rifamycin SV by LC-MS/MS analysis. Type of series: ADME, cell-based, Hepatocyte. Conditions: 0.25 h.
The target of series [17] is T1, OATP1B1 (Homo sapiens, UniProt Q9Y6L6).
T1 sequence (Q9Y6L6 whole entry): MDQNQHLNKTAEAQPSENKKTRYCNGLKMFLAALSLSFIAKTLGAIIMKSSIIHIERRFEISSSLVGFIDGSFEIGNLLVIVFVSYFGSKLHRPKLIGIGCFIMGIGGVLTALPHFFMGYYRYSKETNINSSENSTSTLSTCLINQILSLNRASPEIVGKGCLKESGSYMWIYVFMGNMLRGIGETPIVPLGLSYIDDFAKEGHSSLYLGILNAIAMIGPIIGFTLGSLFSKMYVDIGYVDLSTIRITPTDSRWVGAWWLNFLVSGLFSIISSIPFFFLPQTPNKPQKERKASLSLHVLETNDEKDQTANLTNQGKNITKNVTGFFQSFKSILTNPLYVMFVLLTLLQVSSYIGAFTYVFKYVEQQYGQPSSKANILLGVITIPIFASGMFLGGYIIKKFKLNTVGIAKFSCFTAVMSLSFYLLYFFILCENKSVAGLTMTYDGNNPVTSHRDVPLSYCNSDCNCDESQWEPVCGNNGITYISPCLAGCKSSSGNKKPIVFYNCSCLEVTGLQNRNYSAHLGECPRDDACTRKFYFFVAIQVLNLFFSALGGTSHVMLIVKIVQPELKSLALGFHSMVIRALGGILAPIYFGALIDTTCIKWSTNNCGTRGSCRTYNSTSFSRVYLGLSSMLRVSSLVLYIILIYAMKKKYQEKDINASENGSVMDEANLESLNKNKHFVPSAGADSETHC
As to the kind of experiment: Substrate activity at human OATP1B1 stably expressed in HEK293 cells assessed as ratio of total to passive cellular uptake at 1 to 3 uM incubated for 0.5 to 4 mins by LC/MS-MS analysis. To be noted: HEK293 cells stably expressing human OATP1B1, dose 1-3 µM, time 0.5-4 min. The class given is ADME, cell-based. In short, it runs like this: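 Stably transfected HEK293 cells and wild-type parental cells, cultured to confluency in DMEM with 10% heat-inactivated FBS and 5 µg/mL blasticidin. Uptake at 1–3 µM in HBSS/20 mM HEPES pH 7.4, 37 °C, 0.5–4.0 min. Cells washed in ice-cold buffer, lysed in MeOH, quantified by LC-MS/MS and normalized to protein. Ratio is transfected/parental uptake; >2 denotes substrate.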

A short description of series [18]: Drug uptake in human hepatocytes assessed as active uptake intrinsic clearance at 1 uM up to 15 mins by LC-MS/MS analysis. The class given is ADME, cell-based, Hepatocyte. Conditions: 0.25 h.

Where only a bound is given, the exact number is not on record here.

For orientation: bioavailability means dose-corrected exposure relative to a reference, in per cent. `COc1cc(C(=O)N2CCC3(CC2)CC(=O)c2nn(C(C)(C)C)cc2O3)cc(-c2ccc(C(=O)O)cc2)n1` yielded a bioavailability in series [1] of 27%.

What is called IC50 is the concentration at which inhibition is half-maximal. A word on the fraction unbound: it is free concentration divided by total concentration. Usually EC50 stands for the concentration that produces a half-maximal response. For orientation: Kp means tissue or fluid exposure divided by exposure in the circulation. For `COc1cc(C(=O)N2CCC3(CC2)CC(=O)c2c(cnn2C(C)C)C3)cc(-c2ccc(C(=O)O)cc2)n1` [CLESACOSTAT], the Ratio in series [2] is given as 132. In addition, the IC50 is over 50 µM in [3], over 30 µM in series [8] and 11.7 µM in series [9]. For the same molecule, in [4], the Vd worked out at 0.49 L/kg. In series [5], this molecule registered a fraction unbound of 0.15. Also, the Activity is 30% in [6], “Non-Toxic” in series [11], “Non-Toxic” in series [13] and “Non-Toxic” in [15]. Besides, in series [7], the EC50 was 0.0054 µM. In addition, the concentration at 6 h worked out at 314 ng/mL in series [10] and 24600 ng/mL in [12]. The Kp at 6 h in series [14] was determined as 78. Also, the CLH in [16] amounted to 2.7 µL/min/mg; in series [18], 24 µL/min/mg. The uptake ratio at up to 3 µM in series [17] came out at 3.5.

The values above are taken from ChEMBL document CHEMBL4665761, “Optimizing the Benefit/Risk of Acetyl-CoA Carboxylase Inhibitors through Liver Targeting” (J Med Chem, 2020).
